Measurements published in ChEMBL document CHEMBL3576784, “Azolylthioacetamide: A Highly Promising Scaffold for the Development of Metallo-β-lactamase Inhibitors” (ACS Med Chem Lett, 2015).

Substrate: C[C@@H](O)[C@H]1C(=O)N2C(C(=O)O)=C(SCCNC=N)C[C@H]12
Assay: Activity of Aeromonas veronii metallo-beta-lactamase ImiS
In short: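 Purified enzyme; initial rates of imipenem hydrolysis followed by UV spectrophotometry (262 or 300 nm) in 50 mM Tris pH 7.0, 25 °C. Substrate 24–140 μM, inhibitor 0–10 μM. Rates in triplicate and averaged. Inhibition mode from Lineweaver–Burk plots. Ki from fits of initial velocity vs substrate concentration at each inhibitor level.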

B1: Beta-lactamase (Aeromonas veronii), O31272 (protein)
chain: MMKGWIKCGLAGAVVLMASFWGGSVRAAGMSLTQQVSGPVYVVEDNYYVQENSMVYFGAKGVTVVGATWTPDTARELHKLIKRVSRKPVLEVINTNYHTDRAGGNAYWKSIGAKVISTRQTRDLMKSDWAEIVAFTRKGLPEYPDLPLVLPNVVHEGDFTLQEGKLRAFYLGPAHSPDGIFVYFPDQQVLYGNCILKEKLGNLSFADVKAYPQTLERLKAMKLPIKTVVGGHDSPLHGPELIDHYEALIKAASQS
B1 was tested, and the Km was 99 µM and the kcat was 255 s⁻¹.
